{
  "source": "ChEMBL document CHEMBL4387704",
  "about": "“Design, synthesis and biological evaluation of novel isoindolinone derivatives as potent histone deacetylase inhibitors” (Eur J Med Chem, 2019)",
  "type_in_all_cases": "functional",
  "key": {"HCT-116": {"system": "HCT-116", "assay": "Antiproliferative activity against human HCT116 assessed as reduction in cell viability measured after 72 hrs using alamar blue based fluorescence method", "details": "HCT-116, 72 h", "how_it_was_run": "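HCT116 and MCF-7 grown in McCoy's 5A with 10% FBS and penicillin/streptomycin at 37 °C, 5% CO2. Cells plated in 96-well format and exposed to drug for 72 h. Alamar blue (1 mM solution) added, incubated 5–6 h, fluorescence read at 530/590 nm.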"}, "MCF7 [1]": {"system": "MCF7", "assay": "Potency index, ratio of IC50 of chidamide to IC50 of test compound against human MCF7 cells"}, "K562": {"system": "K562", "assay": "Growth inhibition of human K562 cells assessed as cell growth inhibition at 10 uM incubated for 48 hrs by sulforhodamine B assay", "details": "K562, 48 h, read-out: GI"}, "Malme-3M": {"system": "Malme-3M", "assay": "Growth inhibition of human MALME-3M cells assessed as cell growth inhibition at 10 uM incubated for 48 hrs by sulforhodamine B assay", "details": "read-out: GI"}, "UACC-62": {"system": "UACC-62", "assay": "Growth inhibition of human UACC62 cells assessed as cell growth inhibition at 10 uM incubated for 48 hrs by sulforhodamine B assay", "details": "UACC-62, 48 h, read-out: GI"}, "OVCAR-4": {"system": "OVCAR-4", "assay": "Growth inhibition of human OVCAR4 cells assessed as cell growth inhibition at 10 uM incubated for 48 hrs by sulforhodamine B assay", "details": "OVCAR-4, 48 h, read-out: GI"}, "NCI/ADR-RES": {"system": "NCI/ADR-RES", "assay": "Growth inhibition of human NCI/ADR-RES cells assessed as cell growth inhibition at 10 uM incubated for 48 hrs by sulforhodamine B assay", "details": "read-out: GI"}, "MCF7 [2]": {"system": "MCF7", "assay": "Growth inhibition of human MCF7 cells assessed as cell growth inhibition at 10 uM incubated for 48 hrs by sulforhodamine B assay", "details": "MCF7, 48 h, read-out: GI"}},
  "data": [
    {"smiles": "Nc1cc(F)ccc1NC(=O)c1ccc(CNC(=O)/C=C2\\NC(=O)c3ccccc32)cc1", "values": [
      {"measurement": "IC50", "setting": "HCT-116", "value": 432, "unit": "nM"},
      {"measurement": "Ratio IC50", "setting": "MCF7 [1]", "value": 2},
      {"measurement": "inhibition of growth at 10 µM", "setting": "K562", "value": 61.6, "unit": "%"},
      {"measurement": "inhibition of growth at 10 µM", "setting": "Malme-3M", "value": 52.6, "unit": "%"},
      {"measurement": "inhibition of growth at 10 µM", "setting": "UACC-62", "value": 57.8, "unit": "%"},
      {"measurement": "inhibition of growth at 10 µM", "setting": "OVCAR-4", "value": 21.3, "unit": "%"},
      {"measurement": "inhibition of growth at 10 µM", "setting": "NCI/ADR-RES", "value": 18, "unit": "%"},
      {"measurement": "inhibition of growth at 10 µM", "setting": "MCF7 [2]", "value": 35.5, "unit": "%"}
    ]}
  ]
}
